# How the values were obtained:
# [1] = Protein binding in human plasma; assay type: ADME, cell-free; details: read-out: PB
# [2] = system: Human immunodeficiency virus 1; test: Antiviral activity against HIV1 3B infected human MT4 cells assessed as drug level required for 95% inhibition in the presence of 10% fetal bovine serum; assay type: functional
# Procedure, shortened: (§1)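 Spread assay: MT-4 human T-lymphoid cells in RPMI 1640 with either 10% FBS or 50% NHS; CIC95 taken as the concentration blocking >95% of virus spread. Wild-type virus H9IIIB or R8 as stated per line. Geometric mean of at least two determinations, individual values within 25% of the mean.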
# [3] = system: Human immunodeficiency virus 1; test: Antiviral activity against HIV1 3B infected human MT4 cells assessed as drug level required for 95% inhibition in the presence of 50% normal human serum; assay type: functional; procedure, shortened: as §1
# [4] = system: Human immunodeficiency virus 1; test: Antiviral activity against HIV1 R8 infected human MT4 cells assessed as drug level required for 95% inhibition in the presence of 10% fetal bovine serum; assay type: functional; procedure, shortened: as §1
# [5] = system: Human immunodeficiency virus 1; test: Antiviral activity against HIV1 R8 infected human MT4 cells assessed as drug level required for 95% inhibition in the presence of 50% normal human serum; assay type: functional; procedure, shortened: as §1
# [6] = system: Human immunodeficiency virus 1; test: Ratio of IC50 for HIV1 carrying reverse transcriptase Y188L mutant to IC50 for wild type HIV1 in the presence of 40% normal human serum; assay type: functional
# [7] = system: Human immunodeficiency virus 1; test: Ratio of IC50 for HIV1 carrying reverse transcriptase G190A mutant to IC50 for wild type HIV1 in the presence of 40% normal human serum; assay type: functional
# [8] = system: Human immunodeficiency virus 1; test: Ratio of IC50 for HIV1 carrying reverse transcriptase G190S mutant to IC50 for wild type HIV1 in the presence of 40% normal human serum; assay type: functional
# [9] = system: Human immunodeficiency virus 1; test: Ratio of IC50 for HIV1 carrying reverse transcriptase K103N/V179E mutant to IC50 for wild type HIV1 in the presence of 40% normal human serum; assay type: functional
# [10] = system: Human immunodeficiency virus 1; test: Ratio of IC50 for HIV1 carrying reverse transcriptase K103N/Y181C mutant to IC50 for wild type HIV1 in the presence of 40% normal human serum; assay type: functional
# [11] = system: Human immunodeficiency virus 1; test: Ratio of IC50 for HIV1 carrying reverse transcriptase K103N/G190A mutant to IC50 for wild type HIV1 in the presence of 40% normal human serum; assay type: functional
# [12] = system: Human immunodeficiency virus 1; test: Ratio of IC50 for HIV1 carrying reverse transcriptase Y181C/G190A mutant to IC50 for wild type HIV1 in the presence of 40% normal human serum; assay type: functional
# [13] = system: Human immunodeficiency virus 1; test: Ratio of IC50 for HIV1 carrying reverse transcriptase K103N/P225H mutant to IC50 for wild type HIV1 in the presence of 40% normal human serum; assay type: functional
# [14] = system: Human immunodeficiency virus 1; test: Ratio of IC50 for HIV1 carrying reverse transcriptase […]/G190A mutant to IC50 for wild type HIV1 in the presence of 40% normal human serum; assay type: functional
# [15] = system: Human immunodeficiency virus 1; test: Antiviral activity against HIV1 carrying reverse transcriptase […]/G190A mutant infected human MT4 cells in the presence of 40 percent normal human serum; assay type: functional
# Procedure, shortened: (§2)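 Phenotypic recombinant-virus assay (Phenoscreen, Monogram Bioscience), run with 40% normal human serum present. IC50 is the compound concentration in cell culture that inhibits viral replication by 50%.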
# [16] = system: Human immunodeficiency virus 1; test: Ratio of IC50 for HIV1 carrying reverse transcriptase […]/ Y181C/G190A mutant to IC50 for wild type HIV1 in the presence of 40% normal human serum; assay type: functional
# [17] = system: Human immunodeficiency virus 1; test: Ratio of IC50 for HIV1 carrying reverse transcriptase V106A/G190A/F227L mutant to IC50 for wild type HIV1 in the presence of 40% normal human serum; assay type: functional
# [18] = Half life in Sprague-Dawley rat at 10 mg/kg, po and 2 mg/kg, iv; assay type: ADME, organism-based; details: in vivo
# [19] = system: Human immunodeficiency virus 1; test: Antiviral activity against HIV1 carrying reverse transcriptase K103N/V179E mutant infected human MT4 cells by phenoscreen assay in the presence of 40 percent normal human serum; assay type: functional, organism-based; details: Human immunodeficiency virus 1, MT4; procedure, shortened: as §2
# [20] = system: Human immunodeficiency virus 1; test: Antiviral activity against HIV1 infected human MT4 cells by phenoscreen assay in the presence of 40 percent normal human serum; assay type: functional, organism-based; details: Human immunodeficiency virus 1, MT4
# [21] = system: Human immunodeficiency virus 1; test: Antiviral activity against HIV1 carrying reverse transcriptase […] mutant infected human MT4 cells by phenoscreen assay in the presence of 40 percent normal human serum; assay type: functional, organism-based; details: Human immunodeficiency virus 1, MT4; procedure, shortened: as §2
# [22] = system: Human immunodeficiency virus 1; test: Antiviral activity against HIV1 carrying reverse transcriptase K103N mutant infected human MT4 cells by phenoscreen assay in the presence of 40 percent normal human serum; assay type: functional, organism-based; details: Human immunodeficiency virus 1, MT4; procedure, shortened: as §2
# [23] = system: Human immunodeficiency virus 1; test: Antiviral activity against HIV1 carrying reverse transcriptase Y181C mutant infected human MT4 cells by phenoscreen assay in the presence of 40 percent normal human serum; assay type: functional, organism-based; details: Human immunodeficiency virus 1, MT4; procedure, shortened: as §2
# [24] = system: Human immunodeficiency virus 1; test: Antiviral activity against HIV1 carrying reverse transcriptase Y188L mutant infected human MT4 cells by phenoscreen assay in the presence of 40 percent normal human serum; assay type: functional, organism-based; details: Human immunodeficiency virus 1, MT4; procedure, shortened: as §2
# [25] = system: Human immunodeficiency virus 1; test: Antiviral activity against HIV1 carrying reverse transcriptase K103N/G190A mutant infected human MT4 cells by phenoscreen assay in the presence of 40 percent normal human serum; assay type: functional, organism-based; details: Human immunodeficiency virus 1, MT4; procedure, shortened: as §2
# [26] = system: Human immunodeficiency virus 1; test: Antiviral activity against HIV1 carrying reverse transcriptase Y181C/G190A mutant infected human MT4 cells by phenoscreen assay in the presence of 40 percent normal human serum; assay type: functional, organism-based; details: Human immunodeficiency virus 1, MT4; procedure, shortened: as §2
# [27] = system: Human immunodeficiency virus 1; test: Antiviral activity against HIV1 carrying reverse transcriptase K103N/P225H mutant infected human MT4 cells by phenoscreen assay in the presence of 40 percent normal human serum; assay type: functional, organism-based; details: Human immunodeficiency virus 1, MT4; procedure, shortened: as §2
# [28] = system: Human immunodeficiency virus 1; test: Antiviral activity against HIV1 carrying reverse transcriptase K103N/ Y181C/G190A mutant infected human MT4 cells by phenoscreen assay in the presence of 40 percent normal human serum; assay type: functional, organism-based; details: Human immunodeficiency virus 1, MT4; procedure, shortened: as §2
# [29] = system: Human immunodeficiency virus 1; test: Antiviral activity against HIV1 carrying reverse transcriptase V106A/G190A/F227L mutant infected human MT4 cells by phenoscreen assay in the presence of 40 percent normal human serum; assay type: functional, organism-based; details: Human immunodeficiency virus 1, MT4; procedure, shortened: as §2
# [30] = system: Human immunodeficiency virus 1; test: Ratio of IC50 for HIV1 carrying reverse transcriptase […] mutant to IC50 for wild type HIV1 in the presence of 40% normal human serum; assay type: functional
# [31] = system: Human immunodeficiency virus 1; test: Ratio of IC50 for HIV1 carrying reverse transcriptase K103N mutant to IC50 for wild type HIV1 in the presence of 40% normal human serum; assay type: functional
# [32] = system: Human immunodeficiency virus 1; test: Ratio of IC50 for HIV1 carrying reverse transcriptase Y181C mutant to IC50 for wild type HIV1 in the presence of 40% normal human serum; assay type: functional
# [33] = Inhibition of HIV1 reverse transcriptase K103 mutant
# [34] = system: Rattus norvegicus; test: Hepatic clearance in rat at 10 mg/kg, po and 2 mg/kg, iv; details: in vivo
# [35] = system: Human immunodeficiency virus 1; test: Antiviral activity against HIV1 carrying reverse transcriptase G190A mutant infected human MT4 cells by phenoscreen assay in the presence of 40 percent normal human serum; details: Human immunodeficiency virus 1, MT4
# [36] = system: Human immunodeficiency virus 1; test: Antiviral activity against HIV1 carrying reverse transcriptase G190S mutant infected human MT4 cells by phenoscreen assay in the presence of 40 percent normal human serum; details: Human immunodeficiency virus 1, MT4
# [37] = system: Human immunodeficiency virus 1; test: Antiviral activity against HIV1 carrying reverse transcriptase K101E/G190A mutant infected human MT4 cells by phenoscreen assay in the presence of 40 percent normal human serum; details: Human immunodeficiency virus 1, MT4
# [38] = system: Human immunodeficiency virus 1; test: Antiviral activity against HIV1 carrying reverse transcriptase K101E/ Y181C/G190A mutant infected human MT4 cells by phenoscreen assay in the presence of 40 percent normal human serum; details: Human immunodeficiency virus 1, MT4
smiles,measurement,setting,value
Cc1ccc2c(c1)CCCN2C(=O)SCC(=O)Nc1ccc(S(N)(=O)=O)cc1Cl,fraction unbound,[1],0.01
same,ID95,[2],78 nM
same,ID95,[3],396 nM
O=C(CSC(=O)N1CCCc2cc(Cl)cc(Cl)c21)Nc1ccc(C(=O)NCc2ccccc2)cc1Cl,Activity,[4],63 nM
same,Activity,[5],307 nM
CS(=O)(=O)c1ccc(NC(=O)CSC(=O)N2CCCc3cc(Cl)cc(Cl)c32)c(Cl)c1,fold change (FC),[6],>56
same,fold change (FC),[7],34.8
same,fold change (FC),[8],>56
same,fold change (FC),[9],1.7
same,fold change (FC),[10],33.2
same,fold change (FC),[11],21.3
same,fold change (FC),[12],>56
same,fold change (FC),[13],2.1
same,fold change (FC),[14],>56
same,fold change (FC),[15],>56
same,fold change (FC),[16],>56
same,fold change (FC),[17],>56
same,half-life,[18],1.7 h
same,IC50,[19],7.5 nM
same,Activity,[4],5.6 nM
same,Activity,[5],5.7 nM
same,IC50,[20],4.5 nM
same,IC50,[21],50.5 nM
same,IC50,[22],2 nM
same,IC50,[23],86.6 nM
same,IC50,[24],> 250 nM
same,IC50,[25],57.2 nM
same,IC50,[26],> 250 nM
same,IC50,[27],9.3 nM
same,IC50,[28],> 250 nM
same,IC50,[29],> 250 nM
same,fold change (FC),[30],11
same,fold change (FC),[31],0.4
same,fold change (FC),[32],19
same,IC50,[33],3 nM
same,CL,[34],84 mL/min/kg
same,IC50,[35],157 nM
same,IC50,[36],> 250 nM
same,IC50,[37],> 250 nM
same,IC50,[38],> 250 nM
NCCCNC(=O)c1ccc(NC(=O)CSC(=O)N2CCCc3cc(Cl)cc(Cl)c32)c(Cl)c1,Activity,[4],97 nM
same,Activity,[5],34 nM
